ChEMBL document CHEMBL3414458, “Discovery of novel 2,5-dioxoimidazolidine-based P2X(7) receptor antagonists as constrained analogues of KN62” (J Med Chem, 2015)
The source made the active and inactive calls. The rule behind the calls is not given here.

Key:
[1] = target: T1, P2X purinoceptor 1 (Mus musculus) (UniProt P51576); experiment: Antagonist activity at recombinant mouse P2X1 receptor overexpressed in Xenopus oocytes assessed as inhibition of ATP-induced ion current at 10 uM preincubated for 20 mins followed by ATP induction by two-electrode voltage clamping method relative to control; type: cell-based
T1 sequence (whole entry): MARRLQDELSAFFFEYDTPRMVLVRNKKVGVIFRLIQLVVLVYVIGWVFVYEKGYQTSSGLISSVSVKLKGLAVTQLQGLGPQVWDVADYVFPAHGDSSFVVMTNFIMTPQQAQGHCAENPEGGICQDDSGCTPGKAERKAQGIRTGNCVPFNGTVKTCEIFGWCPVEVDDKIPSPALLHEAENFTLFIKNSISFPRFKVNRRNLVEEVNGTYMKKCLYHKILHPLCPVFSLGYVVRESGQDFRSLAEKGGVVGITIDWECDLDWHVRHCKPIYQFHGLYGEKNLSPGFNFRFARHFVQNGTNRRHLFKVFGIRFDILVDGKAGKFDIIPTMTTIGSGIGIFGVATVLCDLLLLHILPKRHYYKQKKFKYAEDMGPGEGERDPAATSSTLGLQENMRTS
Outline: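 Two-electrode voltage clamp on Xenopus oocytes expressing the receptor after cRNA microinjection. Current was evoked by 2 µM ATP, with test compound at 10 µM.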

[2] = tested on: Mus musculus; experiment: Downregulation of COX-2 expression in ankle tissue of CII-induced DBA/1J mouse arthritic model at 25 to 50 mg/kg, ip measured 10 days post second CII booster by immunoblot analysis; type: functional, organism-based
[3] = target: T2, P2X purinoceptor 7 (Rattus norvegicus) (UniProt Q64663); experiment: Antagonist activity at P2X7 receptor in neuropathic rat dorsal horn assessed as inhibition of long term potentiation-induced neropathic pain at 20 uM relative to control; conditions: Dorsal horn of spinal cord
T2 sequence (whole entry): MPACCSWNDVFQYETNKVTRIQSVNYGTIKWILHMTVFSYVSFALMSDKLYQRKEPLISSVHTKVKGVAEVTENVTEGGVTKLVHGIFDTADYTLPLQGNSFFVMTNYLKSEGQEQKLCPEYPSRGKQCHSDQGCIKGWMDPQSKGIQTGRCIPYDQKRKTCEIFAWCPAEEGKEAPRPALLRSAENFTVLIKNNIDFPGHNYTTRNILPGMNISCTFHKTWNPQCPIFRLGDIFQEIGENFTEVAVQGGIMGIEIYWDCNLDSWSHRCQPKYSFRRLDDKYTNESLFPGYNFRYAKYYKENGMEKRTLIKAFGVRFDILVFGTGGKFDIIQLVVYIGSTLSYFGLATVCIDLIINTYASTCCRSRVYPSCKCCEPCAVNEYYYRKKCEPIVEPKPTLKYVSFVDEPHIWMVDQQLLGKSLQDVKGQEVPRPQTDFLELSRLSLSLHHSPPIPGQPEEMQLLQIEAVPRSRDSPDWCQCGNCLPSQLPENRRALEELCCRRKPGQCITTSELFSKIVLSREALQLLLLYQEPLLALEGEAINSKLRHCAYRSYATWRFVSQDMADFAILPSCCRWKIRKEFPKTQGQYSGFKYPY
Outline: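 Ex vivo spinal cord preparation: LTP-induced pain signalling recorded in the dorsal horn of neuropathic rats. Pregabalin served as the positive control.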

[4] = target: T3, P2X purinoceptor 7 (Mus musculus) (UniProt Q9Z1M0); experiment: Antagonist activity at P2X7 receptor in LPS-primed mouse J774.A1 cells assessed as inhibition of ATP-induced IL-1beta release after 30 mins by ELISA; type: cell-based
T3 sequence (whole entry): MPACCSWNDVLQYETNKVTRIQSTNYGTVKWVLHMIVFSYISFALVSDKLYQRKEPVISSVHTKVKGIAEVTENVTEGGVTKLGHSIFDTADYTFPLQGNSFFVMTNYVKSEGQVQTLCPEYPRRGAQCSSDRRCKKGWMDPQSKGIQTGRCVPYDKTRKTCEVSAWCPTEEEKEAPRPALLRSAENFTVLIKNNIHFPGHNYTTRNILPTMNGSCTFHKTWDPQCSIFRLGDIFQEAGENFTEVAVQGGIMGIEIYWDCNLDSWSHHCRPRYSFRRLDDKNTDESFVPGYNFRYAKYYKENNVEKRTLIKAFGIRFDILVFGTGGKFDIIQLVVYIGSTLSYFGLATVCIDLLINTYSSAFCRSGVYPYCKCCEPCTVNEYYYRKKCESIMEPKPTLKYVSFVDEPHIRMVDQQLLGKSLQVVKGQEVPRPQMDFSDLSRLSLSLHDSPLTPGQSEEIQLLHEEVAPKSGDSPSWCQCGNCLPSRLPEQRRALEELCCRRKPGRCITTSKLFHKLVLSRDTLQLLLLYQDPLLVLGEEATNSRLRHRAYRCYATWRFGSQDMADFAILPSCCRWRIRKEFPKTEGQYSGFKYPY
Outline: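 J774.A1 mouse cells stimulated with 5 mM ATP; IL-1β release measured, with IC50 taken from concentration-response data.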

[5] = target: T4, P2X purinoceptor 3 (Homo sapiens) (UniProt P56373); experiment: Antagonist activity at recombinant human P2X3 receptor overexpressed in Xenopus oocytes assessed as inhibition of ATP-induced ion current at 10 uM preincubated for 20 mins followed by ATP induction by two-electrode voltage clamping method relative to control; type: cell-based
T4 sequence (whole entry): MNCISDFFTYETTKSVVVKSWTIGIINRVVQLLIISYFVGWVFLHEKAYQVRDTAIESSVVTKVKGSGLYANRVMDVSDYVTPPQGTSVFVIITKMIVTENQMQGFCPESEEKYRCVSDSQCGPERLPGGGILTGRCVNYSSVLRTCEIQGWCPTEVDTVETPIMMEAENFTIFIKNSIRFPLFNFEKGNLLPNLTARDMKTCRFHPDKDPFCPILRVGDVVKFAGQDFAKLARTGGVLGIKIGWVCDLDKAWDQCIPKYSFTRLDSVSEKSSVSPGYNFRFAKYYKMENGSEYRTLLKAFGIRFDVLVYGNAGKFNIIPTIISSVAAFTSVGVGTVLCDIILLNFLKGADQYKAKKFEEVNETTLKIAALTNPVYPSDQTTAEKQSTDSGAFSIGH
Outline: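 Xenopus oocytes were microinjected with capped cRNA for human P2X3. Two-electrode voltage clamp recorded ion current evoked by 2 µM ATP. Test compound at 10 µM was scored as percent reduction of the ATP-induced current.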

[6] = tested on: Mus musculus; experiment: Antiarthritic activity in CII-induced DBA/1J mouse arthritic model assessed as decrease in chronic inflammation at 50 mg/kg, ip measured 10 days post second CII booster by Hematoxylin and eosin staining relative to CII-treated control; type: functional, organism-based; parameters: dose 50 mg/kg
Outline: (§1)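 Mouse type II collagen-induced arthritis; 50 mg/kg dosed by injection. Ankle histology was scored as cumulative arthritis injury scores against the vehicle-treated CII group.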

[7] = tested on: Mus musculus; experiment: Antiarthritic activity in CII-induced DBA/1J mouse arthritic model assessed as decrease in fibrosis at 50 mg/kg, ip measured 10 days post second CII booster by Hematoxylin and eosin staining relative to CII-treated control; type: functional, organism-based; parameters: dose 50 mg/kg; outline: as §1
[8] = tested on: Rattus norvegicus; experiment: Antiinflammatory activity in Sprague-Dawley rat assessed as decrease in carrageenan-induced paw edema at 10 mg/kg, ip preincubated for 1 hr followed by carrageenan challenge measured after 3 to 6 hrs by plethysmometer relative to control

inhibition [1]: 16%
inhibition [3]: 76%
inhibition [4]: Dose-dependent effect
inhibition [5]: 5.05%
SMILES: O=C1NC(=O)N(C2CCN(C(=O)c3ccc(Cl)c(C(F)(F)F)c3)CC2)C1Cc1ccc(OS(=O)(=O)c2cccc3cnccc23)cc1 (racemic)
Activity [2]: Active
Activity [6]: Active
Activity [7]: Active
Activity [8]: Active
